In brackets after ≈: the same amount, converted by molar mass. Activity calls are given as the source filed them. The rule behind the calls is not given here.
Columns and labels:
Staphylococcus aureus = test: Antibacterial activity against methicillin-resistant Staphylococcus aureus after 24 hrs by optical density method; assay type: functional
Summary of the method: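 MRSA grown on GYT medium for 24 h at 37 °C, then inoculated into GYT medium containing serial dilutions of compound and incubated 24 h at 37 °C. Growth read as optical density at 600 nm. MIC taken as the lowest concentration inhibiting bacterial growth.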

NCI-H460 = test: Cytotoxicity against human H460 cells after 48 hrs by MTT assay; assay type: functional, cell-based
Summary of the method: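 H-460 cells at 3.33×10^4 cells/mL in RPMI 1640 with FBS and 1% pen/strep, 180 µL/well, recovered overnight (37 °C, 5% CO2). DMSO stocks (10 mg/mL) diluted in serum-free RPMI to final 30 or 3 µg/mL; serum-free medium as negative control. ~48 h incubation, then MTT, absorbance read at 570 and 630 nm.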

Neuro2a [1] = test: Inhibition of voltage-gated sodium channel in mouse Neuro2a cells at 20 ug/ml after 24 hrs by MTT assay; assay type: cell-based
Neuro2a [2] = test: Activation of voltage-gated sodium channel in mouse Neuro2a cells at 20 ug/ml after 16 hrs by MTT assay; assay type: cell-based
Summary of the method: (§1)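 Neuro2a cells plated at 3.0×10^5 cells/mL in RPMI 1640 with 10% FBS and 1% pen/strep, 200 µL/well, recovered overnight (37 °C, 5% CO2). DMSO stocks (10 mg/mL) diluted in serum-free RPMI to a final 20 µg/mL. Bottom half of plate got 5 mM ouabain plus 150 µM veratridine in PBS/5 mM HCl; top half PBS/HCl only for general toxicity. Brevetoxin-2 positive control. MTT after ~16 h, read at 570/630 nm.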

Artemia salina = test: Toxicity in Artemia salina after 24 hrs; assay type: organism-based
Summary of the method: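 Artemia salina eggs hatched over 24 h; about 20 nauplii in ~0.5 mL seawater added per well holding sample in 50 µL EtOH plus 4.5 mL artificial seawater. Final concentrations 1, 5 and 25 ppm, controls and samples in triplicate. Live and dead counted after 24 h at 28 °C.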

[3] = Activation of voltage-gated sodium channel in mouse Neuro2a cells after 16 hrs by MTT assay; assay type: cell-based; conditions: N2a; summary of the method: as §1

| Structure (SMILES) | Activity (Staphylococcus aureus) | Activity (NCI-H460) | inhibition (Neuro2a [1]) | Activity (Neuro2a [2]) | Activity (Artemia salina; artemia salina, in vivo, 24 h) | IC50 (NCI-H460; NCI-H460, 48 h) | IC50 [3] | MIC (Staphylococcus aureus) | IC50 (Artemia salina) |
| --- | --- | --- | --- | --- | --- | --- | --- | --- | --- |
| O=S(=O)(O)Oc1ccc(Oc2c(Br)cc(Oc3ccc(O)c(Br)c3)cc2Oc2ccc(Br)cc2Br)c(Br)c1Oc1ccc(Br)cc1Br | inactive | inactive | inactive | inactive |  |  |  |  |  |
| O=S(=O)(O)Oc1ccc(Oc2cc(Br)c(Oc3ccc(O)c(Oc4ccc(Br)cc4Br)c3Br)c(Oc3ccc(Br)cc3Br)c2)cc1Br | inactive | inactive | inactive | inactive |  |  |  |  |  |
| Oc1ccc(Oc2cc(Br)c(Oc3ccc(O)c(Oc4ccc(Br)cc4Br)c3Br)c(Oc3ccc(Br)cc3Br)c2)cc1Br [CROSSBYANOL A] | inactive |  | inactive |  | Non-toxic | 30 µg/mL (≈ 29.1 µM) | 20 µg/mL (≈ 19.4 µM) |  |  |
| O=S(=O)(O)Oc1ccc(Oc2cc(Br)c(Oc3ccc(OS(=O)(=O)O)c(Oc4ccc(Br)cc4Br)c3Br)c(Oc3ccc(Br)cc3Br)c2)cc1Br [CROSSBYANOL B] |  | inactive | inactive | inactive |  |  |  | 2 µg/mL (≈ 1.68 µM) | 2.8 ppm |

From ChEMBL document CHEMBL1157068, “Crossbyanols A-D, toxic brominated polyphenyl ethers from the Hawai'ian bloom-forming Cyanobacterium Leptolyngbya crossbyana” (J Nat Prod, 2010)
